Source: ChEMBL document CHEMBL1157979, “Chromone derivatives from the filamentous fungus Lachnum sp. BCC 2424” (J Nat Prod, 2006)
In brackets after ≈: the same amount, converted by molar mass. Activity calls are given as the source filed them. The calls are words filed in the database; no cut-off is given here.

How the values were obtained:
BC1 = test: (§1) Cytotoxicity against human BC1 cells by MTT assay; assay type: functional, cell-based
Candida albicans = test: Antifungal activity against Candida albicans by MTT assay; assay type: functional, organism-based
How it was run: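 Tested against Candida albicans strain ATCC 90028 with a modified colorimetric method that uses tetrazolium salt (MTT) reduction as the read-out.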

[1] = test system: Mycobacterium tuberculosis; test: Antimicrobial activity against Mycobacterium tuberculosis H37Ra by Microplate Alamar blue assay; assay type: functional
How it was run: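 Whole-cell growth inhibition of M. tuberculosis H37Ra read by Microplate Alamar Blue Assay; value reported as minimum inhibitory concentration; isoniazid and kanamycin sulfate as reference drugs.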

KB = test: Cytotoxicity against human KB cells by MTT assay; assay type: functional, cell-based
Plasmodium falciparum = test: Antimalarial activity after 42 hrs against Plasmodium falciparum K1; conditions: K1, 42 h
[2] = as §1; assay type: functional, cell-based

CC(=O)C[C@]1(O)C(=O)c2c(O)cc(CO)cc2O[C@@]1(C)[C@@H]1CCC(=O)O1
Activity (BC1): inactive
Activity (Candida albicans): inactive
Activity [1]: inactive
Activity (KB): inactive

C[C@]1([C@@H]2CCC(=O)O2)CC(=O)c2c(O)cc(CO)cc2O1
Activity (BC1): inactive
Activity (Candida albicans): inactive
Activity [1]: inactive
Activity (KB): inactive

Cc1cc(O)c2c(=O)c(O)c(C)oc2c1
Activity (BC1): inactive
Activity (Candida albicans): inactive
Activity [1]: inactive
Activity (KB): inactive

C[C@H]1[C@@H](O)O[C@@H]2O[C@@]3(C)CC[C@H]4[C@H](C)CC[C@@H]1[C@@]24OO3 [ARTENIMOL]
IC50 (Plasmodium falciparum): 3.7 nM

Cc1c2ccncc2c(C)c2c1[nH]c1ccccc12 [ELLIPTECINE]
IC50 [2]: 0.22 µg/mL (≈ 0.893 µM)
IC50 (KB): 0.24 µg/mL (≈ 0.974 µM)

NNC(=O)c1ccncc1 [ISONIAZID]
MIC [1]: 0.05 µg/mL (≈ 0.365 µM)

NC[C@H]1O[C@H](O[C@H]2[C@H](O)[C@@H](O[C@H]3O[C@H](CO)[C@@H](O)[C@H](N)[C@H]3O)[C@H](N)C[C@@H]2N)[C@H](O)[C@@H](O)[C@@H]1O.O=S(=O)(O)O [KANAMYCIN SULFATE]
MIC [1]: 2.5 µg/mL

Cc1oc2cc(CO)cc(O)c2c(=O)c1O [LACHNONE B]
Activity (BC1): inactive
Activity (Candida albicans): inactive
MIC [1]: 200 µg/mL (≈ 900 µM)
Activity (KB): inactive

C[C@@]1([C@@H]2CCC(=O)O2)Oc2cc(CO)cc(O)c2C(=O)[C@H]1O [LACHNONE D]
Activity (BC1): inactive
Activity (Candida albicans): inactive
MIC [1]: 200 µg/mL (≈ 649 µM)
Activity (KB): inactive
